NF-kB expr up: activators of NF-kB expression in neurons, primary screen, cell-based, HTS; AID 1239, 2008; fold change at 12.5 µM; human neuronal cells, NF-kB reporter expression; active compounds read high; 190,000 tested, 1.6% active; in the data active = fold change above about 3.3
STAT1 activator: STAT1 signaling activators, primary screen, cell-based, HTS, luciferase reporter | NIH 3T3 STAT1-luciferase reporter, IFN-gamma, luminescence; 100% = IFN-gamma alone, no compound | activation (% of control), % at 5.5 µM | 200,000 tested, 2.6% active | AID 932, 2007;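 active = activation above the screen-wide mean activation plus 3 SD, cut at about 130% in these data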;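 note: raw ratio to IFN-gamma control signal so 100% means no change and 0% no light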
APP 5'UTR act: activators of APP 5'UTR luciferase reporter, primary screen, SH-SY5Y cells; activation, % at 2 µM; SH-SY5Y APP 5'UTR luciferase reporter, luminescence; zero percent = DMSO vehicle wells; 190,000 tested, 1% active;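 active = activation above a set limit, based on mean plus 3 SD of controls, cut at about 140% in these data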
PERK inhibitor: block of dimerizer-induced PERK translation repression, primary screen, PERK inhibitor project, CHO PERK-DD cells, SEAP luminescence, HTS | Eukaryotic translation initiation factor 2-alpha kinase 3 (Homo sapiens), Q9NZJ5 | CHO PERK-DD fusion, SEAP luminescence translation reporter | inhibition, % at 5.6 µM | 220,000 tested, 0.17% active | AID 1416, 2008;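 active = inhibition above the mean inhibition of all tested compounds plus 3 SD, set separately per screening campaign, cut at about 2.9% in these data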;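 note: PERK kinase domain activated by AP20187 dimerizer at 100 nM; 0% = DMSO with dimerizer and 100% = rapamycin at 8.4 µM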
AHR activator: AHR activators, primary screen, cell-based, luminescence, luciferase reporter, human; Aryl hydrocarbon receptor (Homo sapiens), P35869; AHR-responsive luciferase reporter cells; activation, % at 5 µM; 320,000 tested, 2.5% active; in the data active = activation above about 47%;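 note: 0% = vehicle wells and 100% = reference agonist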
MDM2 E3 inh: MDM2-luciferase reporter signal enhancers, primary screen, MDM2 E3 ligase inhibitor project, cell-based, luminescence, 1536-well. E3 ubiquitin-protein ligase Mdm2 (Homo sapiens), Q00987. cell-based MDM2 ubiquitination luciferase reporter, 2 h; 0 = plate control, 100 = twice control, blank-subtracted. signal enhancement, % at 5 µM. 210,000 tested, 0.11% active. AID 1230, 2008;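 active = signal enhancement of 30% or more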;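 note: luminescence tracks abundance of the self-degrading MDM2-luciferase fusion protein; higher signal means inhibition of MDM2 E3 ligase activity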
Target sequence (Q00987 whole entry, looked up, the tested form may be a part): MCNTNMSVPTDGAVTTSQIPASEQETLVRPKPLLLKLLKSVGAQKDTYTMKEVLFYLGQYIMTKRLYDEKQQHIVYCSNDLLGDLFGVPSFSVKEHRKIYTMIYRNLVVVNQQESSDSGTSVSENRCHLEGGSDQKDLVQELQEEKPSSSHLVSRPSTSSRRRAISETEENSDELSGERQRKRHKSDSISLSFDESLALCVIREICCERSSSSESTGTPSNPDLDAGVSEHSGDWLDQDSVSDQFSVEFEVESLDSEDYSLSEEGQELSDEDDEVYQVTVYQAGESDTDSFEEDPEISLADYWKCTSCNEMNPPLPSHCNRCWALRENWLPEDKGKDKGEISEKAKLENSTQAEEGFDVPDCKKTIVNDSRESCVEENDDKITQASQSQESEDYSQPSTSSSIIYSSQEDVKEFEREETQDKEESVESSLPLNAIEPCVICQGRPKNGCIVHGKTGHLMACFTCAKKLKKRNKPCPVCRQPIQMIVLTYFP
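test system = mammalian cells stably expressing self-ubiquitinating, self-degrading MDM2 E3–luciferase fusion | quantity = 2000 cells/well | incubation = cell settling 4 h, compound treatment 2 h, both 37 °C | signal = luminescence with SteadyLite reagent, 15 min at room temperature | evaluation = % enhancement relative to plate controls after blank subtraction | benchmarks = plate controls and plate blanks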
Numbers without * were called inactive; x = no result given. Only some compounds are listed: those with a hit (about 4.5% of all), similar ones and a draw of the others.

SMILES	NF-kB expr up	STAT1 activator	APP 5'UTR act	PERK inhibitor	AHR activator	MDM2 E3 inh
Cc1c(C(=O)Nc2nc3ccccc3[nH]2)cccc1[N+](=O)[O-]	1.5	109	54	0	60*	-18
Cc1cc(SCC(=O)OC/C(O)=C(\C#N)c2nc3ccccc3[nH]2)c(C)cc1Br	2.2	100	23	0	5	-92
O=C(Nc1ccc2c(c1)OCO2)c1ccc(N2CCCC2)c([N+](=O)[O-])c1	1.1	105	56	0	-8	-16
NS(=O)(=O)c1ccc(CCNC(=O)c2ccc(C#CC3(O)CCCCC3)cc2)cc1	0.32	52	1	0	0	-12
Cc1ccc(C2=NN=C(NC(=O)CSc3nnc4c5ccccc5n(C)c4n3)SC2)cc1	1.6	98	12	0	77*	3
Cc1ccc(C)c2sc(N)nc12	1.2	94	10	0	2	-3
NS(=O)(=O)c1ccc(CNC(=O)CNC(=O)c2ccc(F)cc2)cc1	x	x	x	x	0	x
O=C(Nc1cccc2ncccc12)c1ccc(Cl)cc1	x	x	x	x	65*	x
O=C(CCS(=O)(=O)c1ccccc1)Nc1nc(-c2ccccn2)cs1	x	101	6	0	54*	x
Cc1ccc(NC(=O)Nc2ccc(F)c(Cl)c2)cc1	2.4	119	108	0	3	-12
Cc1cc(N2CCN(c3ccccc3)CC2)nc(-c2ccccc2O)n1	1.1	103	-2	0	78*	-16
O=C(Nc1ccc(NC(=O)c2ccc3c(c2)OCCO3)cc1)c1ccccc1	x	x	x	x	-8	x
C/C(Cn1cnc([N+](=O)[O-])n1)=N\NC(=O)c1ccc(O)cc1O	1.3	99	28	0	20	2
CC(C)(C)C(=O)CSc1nnc(Nc2ccccc2)s1	1.8	130*	16	1	11	1
CC(=O)N1CCSc2ccc(S(=O)(=O)NCCc3ccc(Cl)cc3)cc21	x	x	x	x	3	x
CCc1ccccc1NC(=O)Nc1cccs1	0.9	84	5	1	50*	-18
O=C(N/N=C/c1ccccc1Cl)c1ccc(F)cc1	2.8	138*	76	0	0	-3
COc1cc(OC)cc(-c2c(-c3ccc(F)cc3)c3cc(-c4cnc(OC)nc4)ccc3n2C)c1	x	x	x	x	-4	x
O=c1[nH]c2cc3c(cc2cc1CN(Cc1cccnc1)C(=S)NCc1ccco1)OCO3	0.82	83	-13	-1	66*	-5
CCCCC1=NN(C(=O)c2ccco2)C(O)(C(F)(F)F)C1 (stereo unspecified)	1.3	93	4	1	-1	-9
N#Cc1cnc2sc3ccccc3n2c1=N	3.2	130*	-7	1	6	-12
CN(CCn1ccnc1)Cc1cn(-c2ccccc2)nc1-c1ccc2c(c1)OCO2	1.2	97	-7	1	55*	-3
Cc1nc2ccccn2c1C(=O)NN=C1C2CC3CC(C2)CC1C3	0.93	101	-9	0	48*	-5
C(=C\c1ccccn1)/c1ccccn1	x	x	x	2	4	-2
Cc1ccc(-c2cc(-c3ccccc3)nc(NN)n2)cc1	x	x	x	x	66*	x
SMILES	NF-kB expr up	STAT1 activator	APP 5'UTR act	PERK inhibitor	AHR activator	MDM2 E3 inh
Cc1cc(C)nc(SC/C=C/c2ccccc2)n1	x	x	x	x	7	x
CC(=O)c1cnc2cc(-c3ccc(C)cc3)nn2c1C	6.6*	137*	60	-1	15	-24
CNC(=S)N/N=C/c1c2ccccc2c(Cl)c2ccccc12	x	x	x	x	48*	x
CCOC(=O)c1c(NC(=O)CSc2c[nH]c3ccccc23)sc2c1CCC2	4*	97	-14	0	5	x
O=C(NC1CC1)c1cccc(NC(=O)c2cnn(-c3ccccc3)n2)c1	x	x	x	x	59*	x
CCN1CCSc2ccc(C(=O)NCc3cccc(F)c3)cc21	x	x	x	x	38	x
Cn1c(N)c(C(=O)COC(=O)/C=C/c2ccc(Cl)c(Cl)c2)c(=O)n(C)c1=O	x	x	x	x	0	x
COc1ccc(Nc2nc(N)nc(CSc3nccc(C)n3)n2)cc1	1.2	104	25	0	34	22
C/C(=N\Nc1cccc(C(=O)O)c1)c1ccc(Cl)s1	2.1	135*	86	1	0	x
Cc1ccc(C(=O)N2CCN(c3ccccn3)CC2)cc1Cl	x	x	x	x	8	x
c1ccc(C2Nc3ccccc3-c3nc4ccccc4n32)cc1 (stereo unspecified)	1.8	102	0	-1	41	-19
O=C1CCn2nc(-c3ccc(Cl)cc3)cc2N1	2.7	136*	64	1	48*	-14
Clc1ccc(Cl)c(OCCN2CCCC2)c1	x	x	x	x	0	x
Cc1ccc(-c2csc(NC(=O)CN3CCOCC3)n2)cc1C	x	x	x	x	24	x
C=CCOc1ccc(C(c2c(C(=O)O)[nH]c3ccccc23)c2c(C(=O)O)[nH]c3ccccc23)cc1	x	x	x	x	27	x
CCCCCn1cnc2sc(CC)cc2c1=O	2.3	144*	66	0	1	-2
Nc1nc2nc(-c3ccccc3)cc(C(F)(F)F)c2s1	x	x	x	x	68*	x
CSC(=NC#N)N1CCN(c2ccc(Cl)cc2)CC1	1.9	98	-13	0	73*	-22
CN(C(=O)COC(=O)c1ccccc1OCc1ccc(Cl)cc1)c1c(N)n(Cc2ccccc2)c(=O)[nH]c1=O	x	x	x	x	1	x
O=C(Nc1cccc(O)c1)c1noc2c1CCCCC2	3.1	91	114	-1	0	-51
COc1ccc(/C=N/Nc2cc(C)nc3c(C)cccc23)cc1	x	x	x	x	71*	x
COc1cccc(CNC(=O)COC(=O)c2cc([N+](=O)[O-])ccc2N2CCCC2)c1	x	x	x	x	1	x
C=C(C)C(=O)Nc1nnc(-c2cccs2)s1	1.7	101	15	0	47	-2
COc1cccc(N2CCN(C(=O)c3cc(C)oc3C)CC2)c1	x	x	x	x	0	x
Cn1c(=S)oc2ccccc21	x	x	x	2	-3	4
CC(C)N(Cc1ccccc1)C(=O)COC(=O)c1cc(S(=O)(=O)N(C)C)ccc1N1CCCC1	x	x	x	x	0	x
COc1ccc(CCNC(=O)C2CCCN(c3ncnc4c3nc3n4CCCCC3)C2)c(OC)c1 (stereo unspecified)	x	x	x	x	4	x
CNC(=S)Nc1cccc(C(=O)O)c1	1.1	95	-15	1	6	-21
O=C(O)CCCCCNc1nc(-c2ccccc2)nc2ccccc12	x	x	x	x	6	x
Cc1nc(NC(=O)c2ccccc2)sc1C1(C)CC(c2ccc(OC(F)(F)F)cc2)=NO1 (stereo unspecified)	x	x	x	x	45	x
